# An excerpt weighted towards active compounds, which were near 2.4% of everything screened.
# S1P4 agonist – S1P4 receptor agonists, primary screen, cell-based; 220,000 compounds, 0.35% hits; AID 1509, 2009; Sphingosine 1-phosphate receptor 4 (Homo sapiens), O95977; activation, % at 4.98 µM; S1P4-expressing cell line, agonist reporter assay; in the data active means activation above about 11%;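 further: 0% = DMSO vehicle and 100% = reference agonist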
# NPY-Y1 PAM-ag – NPY-Y1 receptor potentiators or agonists, primary screen, cell-based. 220,000 compounds, 0.37% hits. NPY-Y1 expressing cells, potentiator/agonist activation. AID 1304, 2008. Neuropeptide Y receptor type 1 (Homo sapiens), P25929. activation, % at 3.6 µM; in the data active means activation above about 33%, passing the limit was not always enough;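 further: cells stimulated with NPY at EC10 then isoproterenol at EC100; 0% = low agonist plus stimulus and 100% = saturating agonist plus stimulus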
# Target sequence (P25929 whole entry, looked up): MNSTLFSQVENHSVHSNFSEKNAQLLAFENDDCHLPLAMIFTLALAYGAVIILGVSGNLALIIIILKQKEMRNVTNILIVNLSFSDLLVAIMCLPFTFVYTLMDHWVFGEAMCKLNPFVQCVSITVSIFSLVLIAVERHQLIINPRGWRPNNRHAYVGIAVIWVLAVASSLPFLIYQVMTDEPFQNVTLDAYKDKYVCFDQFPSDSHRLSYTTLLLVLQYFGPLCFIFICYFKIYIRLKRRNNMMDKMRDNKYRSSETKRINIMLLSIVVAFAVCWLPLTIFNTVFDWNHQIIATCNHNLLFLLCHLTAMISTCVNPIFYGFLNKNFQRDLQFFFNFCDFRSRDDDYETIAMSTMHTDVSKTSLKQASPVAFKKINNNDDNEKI
# NPY-Y2 antag – NPY-Y2 receptor antagonists, primary screen, cell-based. inhibition, % at 2.7 µM. 140,000 compounds, 0.99% hits. Neuropeptide Y receptor type 2 (Homo sapiens), P49146. NPY-Y2 expressing cells, antagonist mode. AID 793, 2007; in the data active means inhibition above about 17%;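 further: 0% = vehicle with agonist challenge and 100% = reference antagonist with challenge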
# NPY Y1 blocker – NPY-Y1 receptor antagonists, primary screen, cell-based; HEK293-CNG Y1 cells, membrane potential fluorescence; NPY at EC95, then isoproterenol; inhibition, % at 3.6 µM; 200,000 compounds, 1% hits; Neuropeptide Y receptor type 1 (Homo sapiens), P25929;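 active means inhibition above the campaign mean inhibition of all tested compounds plus 3 SD, cut at about 20% in these data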;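 further: 0% = DMSO wells given NPY plus isoproterenol and 100% = isoproterenol alone without NPY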
#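 Material: HEK293 cells co-expressing NPY Y1 receptor and cyclic-nucleotide gated channel. Timing: compound incubation 1 h at room temperature, readout 45 min post-stimulation. Signal: fluorescence, membrane potential probe.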
# NPY-Y2 PAM-ag – NPY-Y2 potentiators or agonists, primary screen, cell-based. 220,000 compounds, 0.45% hits. Neuropeptide Y receptor type 2 (Homo sapiens), P49146. activation, % at 3.6 µM. cells expressing NPY-Y2, potentiator/agonist read-out; in the data active means activation above about 27%;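 further: cells stimulated with NPY near EC25 plus isoproterenol at EC100; 0% = vehicle plus submaximal agonist and 100% = vehicle plus saturating agonist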
# S1P4 antag – S1P4 receptor antagonists, primary screen, cell-based; S1P4-expressing cells, antagonist mode, reporter read-out; inhibition, % at 4.98 µM; 220,000 compounds, 0.26% hits; AID 1510, 2009; in the data active means inhibition above about 29%;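 further: 0% = wells stimulated with agonist and 100% = vehicle wells without agonist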
# S1P4 antag conf – S1P4 receptor antagonists, human, confirmation, cell-based; shares compounds with S1P4 antag; S1P4-expressing cell line, antagonist mode, reporter read-out; inhibition, % at 4.98 µM; 520 compounds, 71% hits; AID 1524, 2009; in the data active means inhibition above about 30%
# S1P1 antag – S1P1 receptor antagonists, human, counter-screen for S1P4 antagonist project, cell-based. inhibition, % at 4.98 µM. shares compounds with S1P4 antag. 520 compounds, 37% hits. cell-based S1P1 antagonist counterscreen, inhibition; in the data active means inhibition above about 40%;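 further: receptor stimulated with S1P near its EC80; 0% = agonist stimulated wells and 100% = vehicle only wells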
# * = called active by the depositor; · = no result given.
SMILES,S1P4 agonist,NPY-Y1 PAM-ag,NPY-Y2 antag,NPY Y1 blocker,NPY-Y2 PAM-ag,S1P4 antag,S1P4 antag conf,S1P1 antag
CCOC(=O)c1sc(NC(=O)CCN2CCN(C)CC2)c(C(=O)OCC)c1C,0,8,·,4,6,-3,·,·
Cc1oc2c(c1C(=O)NCc1cccnc1)C(=O)c1ccccc1C2=O,0,0,·,4,-32,90*,116*,107*
Cc1cc(Cl)n2c(nc3cc(F)c(F)cc32)c1C#N,3,-26,·,22*,-2,31*,112*,81*
CCC(=O)N1CCN(c2ccc(NC(=O)c3ccc([N+](=O)[O-])o3)cc2Cl)CC1,-1,8,·,-1,-13,56*,113*,44*
CC(=O)N(C1=C(Cl)C(=O)c2ccccc2C1=O)C1CCCCC1,1,-6,·,·,-39,52*,115*,61*
CC(=O)Nc1ccc(OC(F)(F)C(F)F)c(NC(C)=O)c1,-1,-6,-2,2,3,6,·,·
NS(=O)(=O)c1ccc(NC(=O)C2C3C=CC(C3)C2C(=O)O)cc1 (configuration not stated),0,13,·,-2,0,4,·,·
CS(=O)(=O)c1ncc(Cl)c(C(=O)Nc2ccc3ccccc3c2)n1,-3,-21,·,-4,4,41*,119*,54*
CCOC(=O)C(C)(C)N(Cc1ccc(C)cc1)S(=O)(=O)c1ccc(Cl)c([N+](=O)[O-])c1,-1,76*,0,0,51*,43*,80*,1
COc1ccc(Nc2nc(Nc3ccc(OC)cc3)nc(SC3=NCCS3)n2)cc1,-2,7,-7,2,7,29*,47*,21
O=C(Cn1ncc(Cl)c(Cl)c1=O)N1CCOCC1,-4,-10,·,1,6,44*,60*,27
COc1ccc(C(=O)C(CN2CCOCC2)c2ccccc2)cc1 (configuration not stated),-3,-9,0,4,-10,45*,31*,19
O=C(Nc1nnc(-c2cccs2)o1)c1cccc(Oc2ccccc2)c1,2,-6,4,7,-24,32*,98*,94*
N=C1SCC(=O)N1c1ncc(Cc2cccc(Cl)c2)s1,8,3,·,9,-16,20,·,·
Cc1ccc(-c2csc(NC(=O)C3CCN(S(=O)(=O)c4cccs4)CC3)n2)cc1,-1,19,3,19,28,59*,5,14
O=C(Nc1ccc(Nc2ccccc2)cc1)C(Cl)(Cl)Cl,1,-1,-3,-8,6,-12,·,·
COC(=O)C1=C(C)N=C2SCCC(=O)N2C1c1ccc(OC(=O)c2ccco2)cc1 (configuration not stated),0,-20,6,0,-18,26,·,·
Cc1ccc2oc(=O)n(CCCOc3ccccc3)c2c1,0,1,3,6,-18,34*,11,11
COc1cc2c(cc1NC(=O)c1cccnc1)CCCC2,0,-13,0,-6,6,-15,·,·
CS(=O)(=O)c1ccc(C(=O)N2CCN(Cc3ccccc3)CC2)cc1,-2,-18,·,1,-18,-4,·,·
Cc1ccc(C)c(OCC(=O)Nc2ccc3c(c2)OCO3)c1C,0,-1,14,11,6,30*,2,6
Cc1ccc(NC(=O)CN(C)C2CCCCC2)cc1Br,0,17,·,10,-10,32*,19,39
O=C(CN(Cc1ccc(F)cc1)C(=O)c1ccco1)NCc1ccc(F)cc1,0,2,7,7,-6,-14,·,·
CC1(C)C(=O)Nc2ccccc2N1C(=O)Cn1ncc(Cl)c(Cl)c1=O,0,0,·,·,29,95*,87*,33
O=C(N/N=C(\Cc1ncc[nH]1)c1ccccc1)c1cccnc1,1,8,·,-9,-10,-8,·,·
SMILES,S1P4 agonist,NPY-Y1 PAM-ag,NPY-Y2 antag,NPY Y1 blocker,NPY-Y2 PAM-ag,S1P4 antag,S1P4 antag conf,S1P1 antag
COc1ccc(N(C(=O)CCl)C(C(=O)NCCc2ccccc2)c2cccs2)cc1 (configuration not stated),0,54*,2,0,35*,30*,99*,16
Cc1ccccc1CS(=O)(=O)c1nnc([C@H](Cc2ccccc2)NC(=O)OC(C)(C)C)o1,-2,7,0,-1,8,71*,108*,34
COC(=O)c1cn(Nc2ncc(C(F)(F)F)cc2Cl)c(=O)c2ccccc12,1,-91,12,12,-33,38*,31*,-3
C=CCOC(=O)C1=C(C)N=C2SCCC(=O)N2C1c1ccc(OC(=O)c2ccco2)cc1 (configuration not stated),0,-10,7,-3,-3,38*,59*,52*
CN(C)c1ccc(/C=N\NC(=O)c2cccc3cc[nH]c23)cc1,2,11,·,·,5,9,·,·
COc1cccc(-n2nnnc2S(C)(=O)=O)c1,0,2,2,-7,-10,42*,110*,17
Cc1cc(NC(=O)c2ccccc2-c2ccccc2)ccc1Br,-1,-37,12,16,-21,37*,32*,14
CCC(c1nnnn1CCc1ccccc1)N1CCN(C(=O)c2ccco2)CC1 (configuration not stated),-2,-1,3,1,-15,33*,7,18
CC(=O)N(C1CC(C)C(C#N)(C#N)C1(C#N)C#N)N(C)C (configuration not stated),2,-3,·,1,-8,-18,·,·
COc1ccc(NC(=O)C2CC(=O)N/C(=N/NC(=O)c3ccc(Cl)cc3)S2)cc1 (configuration not stated),1,-6,·,·,-1,-11,·,·
Cc1nc(NC(=O)/C=C/c2ccccc2)n[nH]1,1,14,2,-2,8,0,·,·
CCOC(=O)c1nc(C)nc(Sc2n[nH]c(-c3ccccc3)n2)c1C,-1,-13,·,·,1,2,·,·
Cc1cccc(C)c1NC(=O)COC(=O)c1nonc1N,1,9,1,7,8,29*,-7,10
CCn1c(SCC(=O)Nc2oc(-c3ccccc3)c(-c3ccccc3)c2C#N)nnc1-c1ccncc1,2,18,-2,0,2,6,·,·
